Source: ChEMBL document CHEMBL5653631, “A Potent and Selective ULK1 Inhibitor Suppresses Autophagy and Sensitizes Cancer Cells to Nutrient Stress” (iScience, 2018)
pIC50: −log10 of the molar value. Each block holds one molecule with its values, some of them ahead of it.

Tests used:
[1] = molecular target: T1, Rhodopsin kinase GRK1 (Homo sapiens) (UniProt Q15835); assay: Inhibition of human recombinant RHOK at 500 nM in presence of ATP by radiometric assay relative to control
T1 sequence (whole entry): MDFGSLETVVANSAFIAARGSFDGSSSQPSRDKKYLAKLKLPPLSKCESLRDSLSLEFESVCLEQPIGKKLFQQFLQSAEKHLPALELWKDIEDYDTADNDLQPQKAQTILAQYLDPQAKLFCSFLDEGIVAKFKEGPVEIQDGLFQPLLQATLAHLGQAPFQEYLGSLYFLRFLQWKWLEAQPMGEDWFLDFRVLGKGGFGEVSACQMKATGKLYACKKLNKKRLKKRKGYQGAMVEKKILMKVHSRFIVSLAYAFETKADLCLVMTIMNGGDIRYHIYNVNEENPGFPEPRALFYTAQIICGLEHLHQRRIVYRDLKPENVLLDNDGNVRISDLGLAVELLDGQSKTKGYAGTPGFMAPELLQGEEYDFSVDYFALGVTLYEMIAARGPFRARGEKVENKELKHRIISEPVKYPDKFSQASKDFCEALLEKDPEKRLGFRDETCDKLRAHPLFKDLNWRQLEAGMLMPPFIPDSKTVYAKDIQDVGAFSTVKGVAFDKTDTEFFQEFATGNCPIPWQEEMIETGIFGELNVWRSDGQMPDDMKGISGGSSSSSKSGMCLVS

[2] = molecular target: cAMP-dependent protein kinase catalytic subunit alpha (Homo sapiens) (UniProt P17612); assay: Inhibition of human recombinant PKACalpha at 500 nM in presence of ATP by radiometric assay relative to control
[3] = molecular target: T2, Ephrin type-A receptor 8 (Homo sapiens) (UniProt P29322); assay: Inhibition of human recombinant EphA8 at 500 nM related to control ULK1
T2 sequence (whole entry): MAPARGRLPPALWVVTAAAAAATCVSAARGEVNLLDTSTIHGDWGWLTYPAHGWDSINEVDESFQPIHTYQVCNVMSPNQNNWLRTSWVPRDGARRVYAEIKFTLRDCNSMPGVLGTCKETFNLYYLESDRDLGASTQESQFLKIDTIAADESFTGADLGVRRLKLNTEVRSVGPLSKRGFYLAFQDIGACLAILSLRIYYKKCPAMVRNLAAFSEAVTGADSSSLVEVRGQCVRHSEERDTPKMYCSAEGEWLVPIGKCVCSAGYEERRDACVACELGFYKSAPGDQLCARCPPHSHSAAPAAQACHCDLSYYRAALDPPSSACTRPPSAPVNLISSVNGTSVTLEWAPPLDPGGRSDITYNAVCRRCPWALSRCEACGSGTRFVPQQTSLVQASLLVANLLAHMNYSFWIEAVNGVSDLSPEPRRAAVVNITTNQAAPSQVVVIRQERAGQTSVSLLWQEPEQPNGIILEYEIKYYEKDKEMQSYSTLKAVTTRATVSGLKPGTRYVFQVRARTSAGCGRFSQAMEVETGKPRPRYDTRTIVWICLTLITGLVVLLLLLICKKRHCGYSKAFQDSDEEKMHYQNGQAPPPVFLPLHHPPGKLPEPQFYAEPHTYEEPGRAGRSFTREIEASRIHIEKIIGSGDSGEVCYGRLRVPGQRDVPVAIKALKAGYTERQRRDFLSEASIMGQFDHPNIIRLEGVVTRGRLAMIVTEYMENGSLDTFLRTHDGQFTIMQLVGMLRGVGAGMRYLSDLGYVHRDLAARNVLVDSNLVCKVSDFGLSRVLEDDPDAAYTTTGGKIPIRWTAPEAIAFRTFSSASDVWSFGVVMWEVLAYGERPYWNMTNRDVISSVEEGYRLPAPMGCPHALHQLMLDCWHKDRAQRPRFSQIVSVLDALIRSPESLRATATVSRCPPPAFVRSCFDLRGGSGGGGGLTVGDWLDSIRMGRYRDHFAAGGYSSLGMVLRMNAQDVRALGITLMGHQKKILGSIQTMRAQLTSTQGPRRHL

[4] = molecular target: Calcium/calmodulin-dependent protein kinase type II subunit gamma (Homo sapiens) (UniProt Q13555); assay: Inhibition of human recombinant CaMK2g at 500 nM related to control ULK1
Sequence of Calcium/calmodulin-dependent protein kinase type II subunit gamma (Homo sapiens) (Q13555 whole entry): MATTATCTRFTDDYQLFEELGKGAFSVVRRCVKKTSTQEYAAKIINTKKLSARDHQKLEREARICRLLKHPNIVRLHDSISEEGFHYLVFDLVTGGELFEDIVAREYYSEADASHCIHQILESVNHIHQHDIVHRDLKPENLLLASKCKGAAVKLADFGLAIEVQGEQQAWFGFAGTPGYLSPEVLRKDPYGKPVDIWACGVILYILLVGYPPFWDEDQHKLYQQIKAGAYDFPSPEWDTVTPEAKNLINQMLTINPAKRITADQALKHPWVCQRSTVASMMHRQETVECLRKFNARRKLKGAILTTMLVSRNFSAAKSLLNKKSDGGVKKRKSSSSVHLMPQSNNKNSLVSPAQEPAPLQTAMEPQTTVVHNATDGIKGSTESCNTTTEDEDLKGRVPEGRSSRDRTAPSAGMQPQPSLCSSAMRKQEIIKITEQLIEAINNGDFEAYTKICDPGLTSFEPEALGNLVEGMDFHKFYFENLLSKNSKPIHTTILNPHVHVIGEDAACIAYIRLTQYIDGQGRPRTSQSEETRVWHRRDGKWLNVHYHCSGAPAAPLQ

[5] = molecular target: T3, Aurora kinase A (Homo sapiens) (UniProt O14965); assay: Inhibition of human recombinant AurA at 15 nM related to control ULK1
T3 sequence (whole entry): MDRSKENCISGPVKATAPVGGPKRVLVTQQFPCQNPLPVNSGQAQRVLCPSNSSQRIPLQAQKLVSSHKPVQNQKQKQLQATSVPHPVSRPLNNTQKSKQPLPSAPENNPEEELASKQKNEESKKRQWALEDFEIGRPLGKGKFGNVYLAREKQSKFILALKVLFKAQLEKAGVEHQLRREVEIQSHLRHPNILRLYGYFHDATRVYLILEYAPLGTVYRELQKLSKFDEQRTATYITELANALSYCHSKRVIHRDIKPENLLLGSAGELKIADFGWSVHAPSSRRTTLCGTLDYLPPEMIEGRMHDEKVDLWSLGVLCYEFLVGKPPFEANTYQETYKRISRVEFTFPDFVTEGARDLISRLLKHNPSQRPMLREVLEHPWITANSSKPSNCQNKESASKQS
How it was run: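 Panel of 327 recombinant human kinases, each assayed in vitro by radiometric activity assay in duplicate at a single inhibitor concentration per compound, chosen with reference to its ULK1 inhibition. Activity remaining was expressed as percent of vehicle control, and percent inhibition was calculated as 100 minus percent activity remaining.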

[6] = molecular target: T4, Serine/threonine-protein kinase Nek2 (Homo sapiens) (UniProt P51955); assay: Inhibition of human recombinant NEK2 at 15 nM in presence of ATP by radiometric assay relative to control
T4 sequence (whole entry): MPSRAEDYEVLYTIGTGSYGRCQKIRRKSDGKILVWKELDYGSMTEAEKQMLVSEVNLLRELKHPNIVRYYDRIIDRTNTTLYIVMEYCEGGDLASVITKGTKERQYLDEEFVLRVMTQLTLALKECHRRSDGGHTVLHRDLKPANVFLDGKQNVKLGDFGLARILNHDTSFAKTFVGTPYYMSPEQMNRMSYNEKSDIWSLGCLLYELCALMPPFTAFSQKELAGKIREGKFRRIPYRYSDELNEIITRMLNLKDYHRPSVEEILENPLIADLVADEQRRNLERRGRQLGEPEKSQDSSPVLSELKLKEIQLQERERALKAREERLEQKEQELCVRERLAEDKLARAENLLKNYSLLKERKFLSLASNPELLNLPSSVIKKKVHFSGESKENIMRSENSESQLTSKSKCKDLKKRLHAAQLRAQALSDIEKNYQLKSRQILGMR

[7] = molecular target: MAP kinase-interacting serine/threonine-protein kinase 2 (Homo sapiens, UniProt Q9HBH9); assay: Inhibition of human recombinant MNK2
Sequence of MAP kinase-interacting serine/threonine-protein kinase 2 (Q9HBH9 whole entry): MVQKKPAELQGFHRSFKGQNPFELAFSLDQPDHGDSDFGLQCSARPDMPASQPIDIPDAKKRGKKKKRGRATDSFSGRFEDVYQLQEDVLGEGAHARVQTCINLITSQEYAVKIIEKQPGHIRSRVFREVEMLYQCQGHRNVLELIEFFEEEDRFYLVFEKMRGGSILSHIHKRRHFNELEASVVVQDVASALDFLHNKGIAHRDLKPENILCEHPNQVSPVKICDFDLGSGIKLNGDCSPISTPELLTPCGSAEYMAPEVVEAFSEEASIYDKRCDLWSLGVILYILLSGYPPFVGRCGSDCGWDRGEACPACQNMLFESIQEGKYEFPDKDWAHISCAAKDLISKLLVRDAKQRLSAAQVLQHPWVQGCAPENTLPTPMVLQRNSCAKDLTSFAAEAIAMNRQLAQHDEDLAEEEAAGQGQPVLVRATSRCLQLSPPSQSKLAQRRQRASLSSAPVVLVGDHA

[8] = molecular target: Tyrosine-protein kinase ABL2 (Homo sapiens) (UniProt P42684); assay: Inhibition of human recombinant ABL2 at 40 nM related to control ULK1
Sequence of Tyrosine-protein kinase ABL2 (Homo sapiens) (P42684 whole entry): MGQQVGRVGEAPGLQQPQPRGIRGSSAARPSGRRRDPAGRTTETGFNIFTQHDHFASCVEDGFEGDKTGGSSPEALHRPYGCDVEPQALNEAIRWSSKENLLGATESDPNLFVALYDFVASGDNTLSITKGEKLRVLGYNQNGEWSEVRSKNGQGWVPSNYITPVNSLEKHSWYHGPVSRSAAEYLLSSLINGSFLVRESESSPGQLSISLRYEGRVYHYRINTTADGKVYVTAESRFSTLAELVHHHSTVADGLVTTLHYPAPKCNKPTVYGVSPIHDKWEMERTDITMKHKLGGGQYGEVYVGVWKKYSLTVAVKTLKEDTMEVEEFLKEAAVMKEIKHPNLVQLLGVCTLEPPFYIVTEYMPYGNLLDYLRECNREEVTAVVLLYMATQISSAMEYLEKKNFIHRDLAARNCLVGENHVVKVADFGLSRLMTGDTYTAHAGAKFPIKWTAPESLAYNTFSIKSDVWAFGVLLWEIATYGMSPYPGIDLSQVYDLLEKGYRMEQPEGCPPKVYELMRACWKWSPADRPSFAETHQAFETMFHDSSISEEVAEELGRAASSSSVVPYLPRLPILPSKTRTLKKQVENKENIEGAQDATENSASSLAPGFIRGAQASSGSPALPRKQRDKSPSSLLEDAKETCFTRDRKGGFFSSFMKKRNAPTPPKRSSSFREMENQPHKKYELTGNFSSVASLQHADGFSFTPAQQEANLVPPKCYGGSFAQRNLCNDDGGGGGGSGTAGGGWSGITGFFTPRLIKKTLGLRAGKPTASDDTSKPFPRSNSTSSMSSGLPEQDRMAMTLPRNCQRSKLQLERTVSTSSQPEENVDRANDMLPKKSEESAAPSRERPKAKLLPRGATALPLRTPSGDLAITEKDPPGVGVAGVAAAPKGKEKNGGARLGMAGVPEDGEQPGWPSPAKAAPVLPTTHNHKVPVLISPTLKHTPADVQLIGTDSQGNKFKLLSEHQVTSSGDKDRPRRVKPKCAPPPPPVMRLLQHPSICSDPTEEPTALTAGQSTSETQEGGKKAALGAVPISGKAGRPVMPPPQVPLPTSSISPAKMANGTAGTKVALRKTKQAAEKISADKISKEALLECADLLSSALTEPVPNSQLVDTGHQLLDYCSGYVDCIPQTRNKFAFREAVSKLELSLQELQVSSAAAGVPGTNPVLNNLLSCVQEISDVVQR
How it was run: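 Radiometric activity assays in a panel of 327 human recombinant kinases, each run in duplicate at one inhibitor concentration. Activity remaining is expressed as percent of vehicle control, and percent inhibition is calculated as 100% minus percent activity remaining.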

inhibition [1]: 0% | inhibition [2]: 0% | fold change (FC) [3]: 0.03 | fold change (FC) [4]: 0.03
SMILES: CNC(=O)c1ccccc1Oc1nc(Nc2cc(OC)c(OC)c(OC)c2)ncc1Br

fold change (FC) [5]: 0.15 | inhibition [6]: 12%
SMILES: CC(C)[C@H](NC(=O)c1cc(-c2cnn3cc(-c4ccc(OCCN5CCCCC5)cc4)cnc23)cs1)C(F)(F)F

pIC50 [7]: 7.66 | fold change (FC) [8]: 0.1
SMILES: O=C(N[C@@H](C1CC1)C(F)(F)F)c1cc(-c2cnn3cc(-c4ccc(F)cc4)cnc23)cs1
